Laboratory results as given in ChEMBL document CHEMBL3526127, “Absorption, elimination, and metabolism of CS-1036, a novel α-amylase inhibitor in rats and monkeys, and the relationship between gastrointestinal distribution and suppression of glucose absorption” (Drug Metab Dispos, 2013).

Columns and labels:
[1] = Cmax in cynomolgus monkey at 0.3 mg/kg, po administered as single dose by LC-MS/MS method; type: ADME, organism-based, Macaca fascicularis; design: dose 0.3 mg/kg, route oral; details: in vivo
Method in brief: (§1)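 Fasted male F344 rats (146–185 g) and cynomolgus monkeys (3.48–4.29 kg), n = 4 each, received a single oral dose; monkeys had 2-week washouts. Plasma sampled up to 48 h, stored at […], assayed by LC-MS/MS with a deuterated internal standard. Cmax taken from observed data by noncompartmental analysis; mean ± S.D. (n = 3 or 4).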

Alpha amylase = molecular target: T1, Alpha amylase (Homo sapiens, UniProt P0DUB6); test: Inhibition of pancreatic alpha amylase (unknown origin)
T1 sequence (P0DUB6 whole entry): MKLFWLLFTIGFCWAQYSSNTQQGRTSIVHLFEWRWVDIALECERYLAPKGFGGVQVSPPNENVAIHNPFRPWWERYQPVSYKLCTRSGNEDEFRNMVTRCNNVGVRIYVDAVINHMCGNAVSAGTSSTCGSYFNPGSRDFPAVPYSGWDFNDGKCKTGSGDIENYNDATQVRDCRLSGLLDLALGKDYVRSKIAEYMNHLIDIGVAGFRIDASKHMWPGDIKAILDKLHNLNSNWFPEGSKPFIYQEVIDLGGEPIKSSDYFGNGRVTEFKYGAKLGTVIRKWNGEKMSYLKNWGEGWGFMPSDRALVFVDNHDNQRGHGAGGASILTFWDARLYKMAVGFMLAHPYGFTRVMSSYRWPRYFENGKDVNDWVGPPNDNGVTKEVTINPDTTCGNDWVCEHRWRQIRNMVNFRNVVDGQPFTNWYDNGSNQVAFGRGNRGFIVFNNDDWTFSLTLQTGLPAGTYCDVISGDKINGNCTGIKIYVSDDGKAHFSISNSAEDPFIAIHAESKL

[2] = AUC (0 to infinity) in cynomolgus monkey at 0.3 mg/kg, iv administered as single dose by LC-MS/MS method; type: ADME, organism-based, Macaca fascicularis; design: time infinity, dose 0.3 mg/kg, route intravenous; details: plasma
Method in brief: (§2)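 Fasted male F344 rats (146–185 g) or male cynomolgus monkeys (3.48–4.29 kg), n = 4 per dose, given single iv or oral dose of 0.3, 1.0, 3.0 or 10.0 mg/kg; monkeys dosed with 2-week washouts. Blood sampled to 48 h; plasma stored frozen. LC-MS/MS with deuterated internal standard. Noncompartmental analysis: AUClast by trapezoidal rule; AUC0–inf = AUClast + Ctz/terminal rate constant; mean ± S.D.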

[3] = Clearance in cynomolgus monkey at 10 mg/kg, iv administered as single dose by LC-MS/MS method; type: ADME, organism-based, Macaca fascicularis; design: dose 10 mg/kg, route intravenous; details: in vivo
Method in brief: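 Fasted male F344 rats (146–185 g) and male cynomolgus monkeys (3.48–4.29 kg), n = 4 each, received a single iv dose; monkeys had 2-week washouts between doses. Blood was sampled up to 48 h and plasma stored at […]. Plasma parent was quantified by LC-MS/MS with a deuterated internal standard. CL = dose/AUC0–inf by noncompartmental analysis; mean ± S.D.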

[4] = AUC (0 to infinity) in cynomolgus monkey at 1 mg/kg, po administered as single dose by LC-MS/MS method; type: ADME, organism-based, Macaca fascicularis; design: dose 1 mg/kg, route oral, time infinity; details: plasma; method in brief: as §2
[5] = Half life in cynomolgus monkey at 1 mg/kg, po administered as single dose by LC-MS/MS method; type: ADME, organism-based, Macaca fascicularis; design: dose 1 mg/kg, route oral; details: in vivo
Method in brief: (§3)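 Male F344 rats (146–185 g) and male cynomolgus monkeys (3.48–4.29 kg), n = 4 each, fasted overnight, received single iv or oral doses of 0.3, 1.0, 3.0 or 10.0 mg/kg. Monkeys had 2-week washouts between doses. Plasma was sampled to 48 h and assayed by LC-MS/MS with deuterated internal standard. Noncompartmental analysis: tmax observed; t1/2 by regression on ≥3 terminal log points; Vss = dose·AUMC/(AUC0–inf)²; Foral = oral/iv AUC0–inf at the same dose.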

[6] = Half life in F344 rat at 3 mg/kg, iv administered as single dose by LC-MS/MS method; type: ADME, organism-based; design: dose 3 mg/kg, route intravenous; details: in vivo; method in brief: as §3
Rattus norvegicus [7] = test: Reduction in plasma glucose in starch loaded po dosed ZDF rat; type: functional
Method in brief: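 Male ZDF rats were acclimatized to 10 weeks of age and fasted overnight (n = 8 per group). They were given oral compound (0–0.1 mg/kg) in starch suspension (2 g/kg); a nonstarch control received water at 10 ml/kg. Plasma glucose was measured at −15 min (taken as baseline) and at 0.5, 1, 2 and 4 h with an automatic analyzer. ΔAUC of glucose change was calculated by the trapezoidal rule. ED50 came from a sigmoid Emax model bounded by the starch and nonstarch controls, and groups were compared by Dunnett test.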

[8] = Cmax in cynomolgus monkey at 10 mg/kg, po administered as single dose by LC-MS/MS method; type: ADME, organism-based, Macaca fascicularis; design: dose 10 mg/kg, route oral; details: in vivo; method in brief: as §1
[9] = Drug metabolism in monkey kidney S9 fractions at 0.42 uCi/ml assessed as metabolite formation in presence of NADPH after 1 hr at 37 degC by LC-MS/MS method; type: ADME, tissue-based, Macaca mulatta; details: rhesus monkey, s9, 1 h
Cynomolgus monkey = test: Drug excretion in cynomolgus monkey assessed as drug level found during cage washing at 3 mg/kg, iv administered as single dose after 0 to 48 hrs by scintillation counting method; type: ADME, organism-based, Macaca fascicularis; design: dose 3 mg/kg, route intravenous; details: in vivo
Method in brief: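 Fasted cynomolgus monkeys (n = 4) received [14C]-labelled drug at 3 mg/kg, iv via saphenous vein (191 µCi/kg) or orally by stomach catheter (156.5 µCi/kg). Urine, feces and water cage-wash were collected to 336 h. Samples were counted by liquid scintillation; feces were homogenized in 4-fold water. Results are % of dose, mean ± S.D.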

[10] = Drug metabolism in human intestinal S9 fractions at 0.42 uCi/ml assessed as metabolite formation in presence of NADPH after 1 hr at 37 degC by LC-MS/MS method; type: ADME, Intestine; details: s9, 1 h
[11] = Drug metabolism in anaerobic culture broth of monkey feces assessed as 1,4-dideoxy-1,4-imino-D-arabinitol formation at 63.5 uCi/ml after 24 hrs at 35 degC by LC-MS/MS method; details: cynomolgus monkey
[12] = Drug excretion in F344 rat urine at 1 mg/kg, po administered as single dose after 24 hrs by scintillation counting method; type: ADME, organism-based; design: dose 1 mg/kg, route oral; details: in vivo
Method in brief: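 [14C]-labelled drug (1 mg/kg, 42.2 µCi/kg) was given orally to fasted F344 rats (164–168 g, n = 3). Urine and feces were collected to 24 h; feces were homogenized in 9 volumes of water, combusted and counted. Parent fraction came from the excreted radioactivity times the radio-HPLC (HILIC) peak-area ratio; mean ± S.D.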

[13] = Drug metabolism in rat liver S9 fractions at 0.42 uCi/ml assessed as metabolite formation in presence of NADPH after 1 hr at 37 degC by LC-MS/MS method; type: ADME, subcellular, Liver S9 fraction; details: s9, 1 h
Rattus norvegicus [14] = test: Total drug excretion in F344 rat at 1 mg/kg, po administered as single dose after 0 to 48 hrs by scintillation counting method; type: ADME, organism-based; design: dose 1 mg/kg, route oral; details: in vivo
Method in brief: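 Fasted F344 rats (n = 4) received [14C]-labelled drug at 1 mg/kg (41.9 µCi/kg), iv via tail vein or oral. They were housed in metabolic cages. Urine and feces were collected to 168 h, and expired CO2 was trapped in 2-aminoethanol/2-methoxyethanol to 48 h. Radioactivity was counted by liquid scintillation, feces after homogenization. Results are % of dose.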

| Compound | Cmax [1] [ng/mL] | IC50 (Alpha amylase) [nM] | AUC(0-inf) [2] [ng·h/mL] | clearance [3] [mL/min/kg] | AUC(0-inf) [4] [ng·h/mL] | half-life [5] [h] | half-life [6] [h] | ED50 (Rattus norvegicus [7]) [mg/kg] | inhibition (Rattus norvegicus [7]) | Cmax [8] [ng/mL] | Drug metabolism [9] | Drug excretion (Cynomolgus monkey) [%] | Drug metabolism [10] | Drug metabolism [11] | Drug excretion [12] [%] | Drug metabolism [13] | Drug excretion (Rattus norvegicus [14]) [%] |
| --- | --- | --- | --- | --- | --- | --- | --- | --- | --- | --- | --- | --- | --- | --- | --- | --- | --- |
| C[C@H]1O[C@@H](O[C@H]2[C@H](O)[C@@H](O)[C@@H](O[C@H]3[C@H](O)CN[C@@H]3CO)O[C@@H]2CO)[C@H](O)[C@@H](O)[C@@H]1O | 5.23 | 450 | 2010 | 2.25 | 57.9 | 1.29 | 23.6 | 0.015 | Dose-dependent effect | 152 |  |  |  |  |  |  |  |
| C[C@H]1O[C@@H](O[C@H]2[C@H](O)[C@@H](O)[C@@H](O[14C@H]3[14C@H](O)[14CH2]N[14C@@H]3[14CH2]O)O[C@@H]2CO)[C@H](O)[C@@H](O)[C@@H]1O |  |  |  |  |  |  |  |  |  |  | metabolite_not_detected | 13.7 | metabolite_not_detected | metabolite_detected | 1.4 | metabolite_not_detected | 93.26 |
